{
  "source": "ChEMBL document CHEMBL4270555",
  "about": "“Synthesis and biological evaluation of magnolol derivatives as melatonergic receptor agonists with potential use in depression” (Eur J Med Chem, 2018)",
  "key": {"[1]": {"assay": "Drug metabolism in Sprague-Dawley rat urine assessed as (2S,3R,4S,5S,6R)-2-(5,5'-diallyl-2'-methoxybiphenyl-2-yloxy)-6-(hydroxymethyl)tetrahydro-2H-pyran-3,4,5-triol formation at 100 mg/kg, po by UPLC-IT-TOF-MS analysis", "type": "ADME, organism-based", "details": "in vivo", "how_it_was_run": "(§1)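 Male/unspecified SD rats (n = 6) housed individually in metabolic cages, dosed orally at 100.0 mg/kg; controls given 0.5% CMC-Na orally. Plasma, urine and faeces collected. LC-IT-TOF-MS on C18 column at 30 °C, formic acid (0.05%) water/acetonitrile gradient 5–100% B over 18 min, 0.2 mL/min; positive and negative ion modes with automatic MS/MS.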"}, "[2]": {"assay": "Drug metabolism in Sprague-Dawley rat urine assessed as 5,5'-diallylbiphenyl-2,2'-diol formation at 100 mg/kg, po by UPLC-IT-TOF-MS analysis", "type": "ADME, organism-based", "details": "in vivo", "how_it_was_run": "as §1"}, "[3]": {"assay": "Drug level in Sprague-Dawley rat plasma at 100 mg/kg, po by UPLC-IT-TOF-MS analysis", "type": "ADME, organism-based", "details": "in vivo", "how_it_was_run": "(§2)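 Rats (n = 6) housed in metabolic cages received 100.0 mg/kg orally; controls received 0.5% CMC-Na. Plasma, urine and faeces were collected and analyzed by LC-IT-TOF-MS on a C18 column at 30 °C. Gradient 5–100% acetonitrile with 0.05% formic acid over 18 min at 0.2 mL/min; positive and negative ion MS/MS.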"}, "[4]": {"assay": "Drug metabolism in Sprague-Dawley rat plasma assessed as 2'-hydroxy-5'-(1-hydroxyallyl)-5-propylbiphenyl-2-yl hydrogen sulfate formation at 100 mg/kg, po by UPLC-IT-TOF-MS analysis", "type": "ADME, organism-based", "details": "in vivo", "how_it_was_run": "as §2"}, "[5]": {"target": "T1, Melatonin receptor type 1B (Homo sapiens, UniProt P49286)", "T1 sequence (P49286 whole entry)": "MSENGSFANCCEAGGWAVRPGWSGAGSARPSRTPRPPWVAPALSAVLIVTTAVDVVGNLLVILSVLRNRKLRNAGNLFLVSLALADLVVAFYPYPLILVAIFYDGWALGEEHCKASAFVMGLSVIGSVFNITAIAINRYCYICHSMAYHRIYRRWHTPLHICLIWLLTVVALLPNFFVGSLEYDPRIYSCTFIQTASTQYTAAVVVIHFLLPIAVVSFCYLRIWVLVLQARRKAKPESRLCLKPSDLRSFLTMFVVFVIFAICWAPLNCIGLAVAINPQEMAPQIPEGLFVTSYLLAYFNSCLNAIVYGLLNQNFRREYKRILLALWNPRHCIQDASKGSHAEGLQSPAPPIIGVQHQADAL", "assay": "Agonist activity at human MT2 receptor expressed in HEK293 cells after 24 hrs by Fluo-8 dye-based calcium assay", "type": "functional, cell-based", "how_it_was_run": "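Fluo-8 calcium flux in HEK293 cells stably expressing human MT1 or MT2, grown in DMEM + 10% FBS at 37 °C, seeded 4×10^4/well and incubated 24 h. Compounds in DMSO/HBSS at several concentrations; fluorescence read at room temperature (ex 485, em 525 nm). Triplicate wells, three independent experiments; EC50 by nonlinear regression.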"}, "[6]": {"assay": "Drug metabolism in Sprague-Dawley rat plasma assessed as 5'-acryloyl-2'-hydroxy-5-propionylbiphenyl-2-yl hydrogen sulfate formation at 100 mg/kg, po by UPLC-IT-TOF-MS analysis", "type": "ADME, organism-based", "details": "in vivo", "how_it_was_run": "as §1"}, "Rattus norvegicus [7]": {"test_system": "Rattus norvegicus", "assay": "Toxicity in Sprague-Dawley rat assessed as skin rashes at 2000 mg/kg, po measured over 4 hrs", "type": "organism-based", "details": "in vivo", "how_it_was_run": "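Acute oral toxicity run per OECD 425 in adult SD rats (180–220 g). Six animals per group: vehicle control (0.5% CMC-Na, oral), male rats and female rats each dosed orally at 2000 mg/kg. Animals were watched continuously for the first 4 h for behavior, breathing, cutaneous signs (irritation, ulceration, caustic injury, skin rashes), sensory nervous and gastrointestinal effects. Later checks were hourly for 24 h, then every 6 h for 48 h.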"}, "[8]": {"assay": "Drug metabolism in Sprague-Dawley rat plasma assessed as 5'-(1-hydroxyallyl)-5-(1-hydroxypropyl)-2'-((2S,3R,4S,5S,6R)-3,4,5-trihydroxy-6-(hydroxymethyl)tetrahydro-2H-pyran-2-yloxy)biphenyl-2-yl hydrogen sulfate formation at 100 mg/kg, po by UPLC-IT-TOF-MS analysis", "type": "ADME, organism-based", "details": "in vivo", "how_it_was_run": "as §2"}, "[9]": {"assay": "Drug metabolism in Sprague-Dawley rat feces assessed as 1-(5'-allyl-2'-hydroxy-6-((2S,3R,4S,5S,6R)-3,4,5-trihydroxy-6-(hydroxymethyl)tetrahydro-2H-pyran-2-yloxy)biphenyl-3-yl)prop-2-en-1-one formation at 100 mg/kg, po by UPLC-IT-TOF-MS analysis", "type": "ADME, organism-based", "details": "in vivo", "how_it_was_run": "as §2"}, "Rattus norvegicus [10]": {"test_system": "Rattus norvegicus", "assay": "Toxicity in Sprague-Dawley rat assessed as change in behaviour at 2000 mg/kg, po measured continuously for first 4 hrs followed by measured every hour for next 24 hrs and at 6 hrs intervals for following 48 hrs post dose", "type": "organism-based", "details": "in vivo", "how_it_was_run": "(§3)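 Followed OECD 425 in adult SD rats (180–220 g), three groups of six. Vehicle control received 0.5% CMC-Na orally; separate male and female groups received 2000 mg/kg orally. Endpoints observed: behaviour, breathing, cutaneous effects, sensory nervous system responses, gastrointestinal effects and deaths.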"}, "[11]": {"assay": "Drug metabolism in Sprague-Dawley rat plasma assessed as (2S,3S,4S,5R,6S)-6-(5,5'-diallyl-2'-methoxybiphenyl-2-yloxy)-3,4,5-trihydroxytetrahydro-2H-pyran-2-carboxylic acid formation at 100 mg/kg, po by UPLC-IT-TOF-MS analysis", "type": "ADME, organism-based", "details": "in vivo", "how_it_was_run": "as §2"}, "[12]": {"assay": "Drug metabolism in Sprague-Dawley rat feces assessed as 1-(2'-hydroxy-5'-(1-hydroxyallyl)-6-((2S,3R,4S,5S,6R)-3,4,5-trihydroxy-6-(hydroxymethyl)tetrahydro-2H-pyran-2-yloxy)biphenyl-3-yl)prop-2-en-1-one formation at 100 mg/kg, po by UPLC-IT-TOF-MS analysis", "type": "ADME, organism-based", "details": "in vivo", "how_it_was_run": "as §2"}, "[13]": {"assay": "Drug metabolism in Sprague-Dawley rat plasma assessed as 5,5'-diallyl-2'-((2S,3R,4S,5S,6R)-3,4,5-trihydroxy-6-(hydroxymethyl)tetrahydro-2H-pyran-2-yloxy)biphenyl-2-yl hydrogen sulfate formation at 100 mg/kg, po by UPLC-IT-TOF-MS analysis", "type": "ADME, organism-based", "details": "in vivo", "how_it_was_run": "as §1"}, "Rattus norvegicus [14]": {"test_system": "Rattus norvegicus", "assay": "Toxicity in Sprague-Dawley rat assessed as change in breathing rate at 2000 mg/kg, po measured continuously for first 4 hrs followed by measured every hour for next 24 hrs and at 6 hrs intervals for following 48 hrs post dose", "type": "organism-based", "details": "in vivo", "how_it_was_run": "as §3"}, "Mus musculus": {"test_system": "Mus musculus", "assay": "Increase in ratio of 3,4-dihydroxyphenylacetic acid and 4-hydroxy-3-methoxyphenylacetic acid to dopamine level in Kunming mouse hypothalamus at 40 mg/kg, po treated for 7 days by HPLC-ECD analysis", "type": "functional, organism-based", "how_it_was_run": "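Male Kunming mice (18–20 g) given vehicle or 40 mg/kg for 7 days, then killed by cervical dislocation. Frontal cortex, hippocampus, striatum, hypothalamus and thalamus dissected on ice, homogenized in ice-cold 0.2 M perchloric acid with 0.1 mM EDTA, centrifuged 15,000 rpm, 20 min, 4 °C. Supernatant analysed by HPLC-ECD at +0.50 V; phosphate/octanesulfonate mobile phase pH 3.0 with 12% methanol. Levels in ng/g, mean ± SEM.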"}, "[15]": {"assay": "Drug metabolism in Sprague-Dawley rat urine assessed as 5'-(1-hydroxyallyl)-5-propyl-2'-((2S,3R,4S,5S,6R)-3,4,5-trihydroxy-6-(hydroxymethyl)tetrahydro-2H-pyran-2-yloxy)biphenyl-2-yl hydrogen sulfate formation at 100 mg/kg, po by UPLC-IT-TOF-MS analysis", "type": "ADME, organism-based", "details": "in vivo", "how_it_was_run": "as §1"}},
  "note": "Activity calls are given as the source filed them. The rule behind the calls is not given here.",
  "data": [
    {"smiles": "C=CCc1ccc(O)c(-c2cc(CC=C)ccc2O[C@@H]2O[C@H](CO)[C@@H](O)[C@H](O)[C@H]2O)c1", "values": [
      {"measurement": "Drug metabolism", "setting": "[1]", "result": "Metabolite_Detected"},
      {"measurement": "Drug metabolism", "setting": "[2]", "result": "Metabolite_Detected"},
      {"measurement": "Drug uptake", "setting": "[3]", "result": "Active"},
      {"measurement": "Drug metabolism", "setting": "[4]", "result": "Metabolite_Notdetected"},
      {"measurement": "EC50", "setting": "[5]", "result": 383, "unit": "µM"},
      {"measurement": "Drug metabolism", "setting": "[6]", "result": "Metabolite_Notdetected"},
      {"measurement": "Activity", "setting": "Rattus norvegicus [7]", "result": "Non-Toxic"},
      {"measurement": "Drug metabolism", "setting": "[8]", "result": "Metabolite_Notdetected"},
      {"measurement": "Drug metabolism", "setting": "[9]", "result": "Metabolite_Notdetected"},
      {"measurement": "Activity", "setting": "Rattus norvegicus [10]", "result": "Non-Toxic"},
      {"measurement": "Drug metabolism", "setting": "[11]", "result": "Metabolite_Notdetected"},
      {"measurement": "Drug metabolism", "setting": "[12]", "result": "Metabolite_Notdetected"},
      {"measurement": "Drug metabolism", "setting": "[13]", "result": "Metabolite_Notdetected"},
      {"measurement": "Activity", "setting": "Rattus norvegicus [14]", "result": "Non-Toxic"},
      {"measurement": "Activity", "setting": "Mus musculus", "result": "Active"},
      {"measurement": "Drug metabolism", "setting": "[15]", "result": "Metabolite_Notdetected"}
    ]}
  ]
}
